The values that follow come from ChEMBL document CHEMBL1140496, “Discovery of N-phenyl nicotinamides as potent inhibitors of Kdr” (Bioorg Med Chem Lett, 2007).

Series [1] has as its target T1, Vascular endothelial growth factor receptor 2 (Homo sapiens, UniProt P35968). The series can be described thus: Inhibition of phosphorylated-Kdr after 30 mins.
The target in series [2] is T1, Vascular endothelial growth factor receptor 2. The series can be described thus: Inhibition of unphosphorylated-Kdr after 30 mins.
The test system of series [3] is HUVEC. The series can be described thus: Antiproliferative activity against VEGF-driven HUVEC. It is filed as functional, cell-based. Particulars: Homo sapiens.
Series [4] deals with HUVEC. The series can be described thus: Antiproliferative activity against bFGF-driven HUVEC. It is filed as functional, cell-based. Particulars: Homo sapiens.
Series [5] in a line: Bioavailability in rat at 100 mg/kg. In kind it is ADME, organism-based. The note with it: in vivo.
Series [6] can be described thus: Clearance in rat at 100 mg/kg. It is filed as ADME, organism-based. Details: dose 100 mg/kg. The note with it: in vivo.
Series [7] in a line: AUC in rat at 100 mg/kg. The note with it: plasma. In kind it is ADME, organism-based. Details: dose 100 mg/kg.
The next series deals with A-431. In words: Antitumor activity in A431 cells xenografted po dosed nude mouse assessed as delay in disease progression administered twice daily. In kind it is functional, organism-based. The note with it: Homo sapiens. In a few lines:
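Nude mice bearing A431 human […] epidermoid carcinoma xenografts received oral doses twice daily at 37.5, 75 or 150 mg/kg, against vehicle. Tumor size (cubic mm) was followed from about day 5 to day 23, with percent body weight also tracked. Groups were compared by p-values.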

T1 sequence (P35968 whole entry): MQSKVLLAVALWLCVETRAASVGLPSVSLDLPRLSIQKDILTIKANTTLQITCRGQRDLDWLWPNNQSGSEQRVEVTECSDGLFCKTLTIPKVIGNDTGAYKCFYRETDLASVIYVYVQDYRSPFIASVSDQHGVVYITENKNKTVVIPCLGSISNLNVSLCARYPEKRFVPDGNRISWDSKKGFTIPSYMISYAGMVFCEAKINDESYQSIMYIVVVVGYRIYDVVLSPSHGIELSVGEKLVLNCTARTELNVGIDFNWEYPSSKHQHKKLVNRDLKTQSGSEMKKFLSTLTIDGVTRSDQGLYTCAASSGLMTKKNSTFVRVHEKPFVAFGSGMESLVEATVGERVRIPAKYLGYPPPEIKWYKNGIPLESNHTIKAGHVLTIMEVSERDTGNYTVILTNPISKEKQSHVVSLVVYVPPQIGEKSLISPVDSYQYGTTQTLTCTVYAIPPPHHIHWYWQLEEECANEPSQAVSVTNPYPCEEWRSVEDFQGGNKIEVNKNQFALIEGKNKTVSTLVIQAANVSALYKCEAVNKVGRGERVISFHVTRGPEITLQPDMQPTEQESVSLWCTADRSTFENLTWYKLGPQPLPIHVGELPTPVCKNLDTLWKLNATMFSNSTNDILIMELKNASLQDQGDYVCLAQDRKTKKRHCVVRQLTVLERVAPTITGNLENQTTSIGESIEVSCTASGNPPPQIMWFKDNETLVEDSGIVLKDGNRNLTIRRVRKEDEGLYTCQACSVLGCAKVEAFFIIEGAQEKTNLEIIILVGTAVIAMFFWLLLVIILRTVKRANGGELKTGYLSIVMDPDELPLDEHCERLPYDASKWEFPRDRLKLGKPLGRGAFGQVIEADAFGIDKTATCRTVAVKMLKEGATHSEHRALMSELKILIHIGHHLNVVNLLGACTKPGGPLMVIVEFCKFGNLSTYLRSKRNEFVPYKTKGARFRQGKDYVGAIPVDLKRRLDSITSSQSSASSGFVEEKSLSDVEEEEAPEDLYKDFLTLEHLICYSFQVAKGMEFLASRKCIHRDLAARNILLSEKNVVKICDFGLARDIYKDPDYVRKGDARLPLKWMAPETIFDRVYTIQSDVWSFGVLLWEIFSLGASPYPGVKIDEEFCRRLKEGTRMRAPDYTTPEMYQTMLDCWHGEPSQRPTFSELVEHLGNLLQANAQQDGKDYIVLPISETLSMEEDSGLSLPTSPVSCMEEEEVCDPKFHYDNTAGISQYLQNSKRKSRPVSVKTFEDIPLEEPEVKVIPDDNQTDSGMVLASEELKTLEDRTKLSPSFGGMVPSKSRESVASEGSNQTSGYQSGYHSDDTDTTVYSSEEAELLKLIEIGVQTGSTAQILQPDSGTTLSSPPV

`O=C(Nc1ccc(Cl)cc1)c1ncccc1NCc1ccncc1` returned a Ki in series [1] of more than 10000 nM.

Turning to `O=C(Nc1ccc(OC(F)(F)F)cc1)c1cccnc1NCc1ccncc1`, the affinity in series [1], expressed as Ki, was 23 nM. Same read-out and setting: the figure for `O=C(Nc1ccccc1Oc1ccccc1)c1cccnc1NCc1ccncc1` is more than 20000 nM; for `O=C(Nc1ccc(Cl)cc1)c1ccccc1NCc1ccncc1` it is 15 nM. On to `O=C(Nc1ccc(Cl)cc1)c1cc(Br)cnc1NCc1ccncc1`, for which the affinity in series [1] corresponds to a Ki of 490 nM. Still for that read-out and setting: the figure for `O=C(Nc1ccc(Oc2ccccc2)cc1)c1cccnc1Nc1csc2ccccc12` is more than 20000 nM; for `O=C(Nc1ccc(Cl)c(Cl)c1)c1cccnc1NCc1ccncc1` it is 17 nM. In series [1], `O=C(Nc1cc(C(F)(F)F)cc(C(F)(F)F)c1)c1cccnc1NCc1ccncc1` had a Ki of 8 nM.

With `O=C(Nc1ccc(Oc2ccccc2)cc1)c1cccnc1NCc1ccc2c(c1)OCO2`, the Ki in series [1] came out at 38 nM. On the same count and under the same terms, the figure for `CN1CCN(c2ccc(NC(=O)c3cccnc3NCc3ccncc3)cc2)CC1` is more than 6660 nM; for `O=C(Nc1ccc(C(F)(F)F)cc1)c1cccnc1NCc1ccncc1` it is 9 nM. On to `O=C(Nc1ccc(Cl)cc1)c1cccnc1NCc1ccncc1`, for which the Ki in series [2] came to 8 nM. The IC50 in the series with HUVEC [3] is 8 nM; in the series with HUVEC [4], more than 1000 nM. In series [5], this compound returned a bioavailability of 45%. The compound further gave a clearance in series [6] of 73.3 mL/min/kg. This compound displayed an AUC in series [7] of 20000 ng·h/mL. For the same compound, the Activity result with A-431 was “Dose-dependent effect”. `O=C(Nc1cccc(Cl)c1)c1cccnc1NCc1ccncc1`: the Ki in series [1] worked out at 2 nM. For the same compound, the values for the half-inhibitory concentration (IC50) in the series on HUVEC [3] and in the series on HUVEC [4] were 40 nM and more than 1000 nM, respectively. Compound `CCOC(=O)c1coc(-c2cccc(NC(=O)c3cccnc3NCc3ccncc3)c2)c1` came in with a Ki in series [1] of 29 nM. In series [1], `CCc1cccc(NC(=O)c2cccnc2NCc2ccncc2)c1` came in with a Ki of 106 nM. The same measure, in the same setting: to `O=C(Nc1ccc(Cl)cc1)C1CCCCC1NCc1ccncc1` (configuration not stated) belongs more than 10000 nM.

In the case of `O=C(Nc1ccc(Oc2ccccc2)cc1)c1cccnc1Nc1ccc2cn[nH]c2c1`, the inhibitory constant (Ki) in series [1] came out at 70 nM. This counts as double-digit nanomolar.

`O=C(Nc1ccc(Cl)cc1)c1cncnc1NCc1ccncc1` came in with a Ki in series [1] of 140 nM. Still for that read-out and setting: to `CC(O)c1cccc(NC(=O)c2cccnc2NCc2ccncc2)c1` (configuration not stated) belongs more than 6660 nM; to `O=C(Nc1ccc(Oc2ccccc2)cc1)c1cccnc1NCc1ccc(F)cc1`, 135 nM. In turn, `O=C(Nc1ccc(Cl)cc1)c1sccc1NCc1ccncc1` came in with a Ki in series [2] of 120 nM. The compound `O=C(Nc1ccc(C2CCCCC2)cc1)c1cccnc1NCc1ccncc1` yielded a Ki in series [1] of 2 nM. In other words, the single-digit nanomolar range. In the case of `Cc1ccc(C(=O)Nc2ccc(Cl)cc2)c(NCc2ccncc2)n1`, in series [2], the Ki is more than 10000 nM.

`O=C(Nc1ccc(Cl)c(C(F)(F)F)c1)c1cccnc1NCc1ccncc1` displayed a Ki in series [1] of 4 nM.

The Ki is the equilibrium dissociation constant of an inhibitor or competing ligand from its target. A higher Ki goes with lower affinity. Broadly, the IC50 is the midpoint of a concentration-inhibition curve. Read a high IC50 as weaker potency in that assay. A word on the bioavailability: it is dose-corrected exposure relative to a reference, in per cent. A lower bioavailability goes with little systemic uptake. The clearance is a measure of how efficiently the substance is removed, as volume per time. Low readings indicate inefficient removal, high ones efficient removal. In general, AUC refers to the area under the concentration-time curve, a measure of exposure. A low value points to low exposure.
